From ChEMBL document CHEMBL1799921, “3-(1,3,4-Thiadiazole-2-yl)quinoline derivatives: synthesis, characterization and anti-microbial activity” (Eur J Med Chem, 2011)
Values after ≈ are worked out from the molar mass of the structure shown.

Tests used:
[1] = test system: Staphylococcus aureus; experiment: Antibacterial activity against Staphylococcus aureus measured at MIC after 18 hrs by halo zone test; type: functional
Outline: (§1)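 Disk diffusion. Strains subcultured 18 h at 37 °C in BHI, then suspended in saline by McFarland to about 10⁵ CFU/mL. Suspension mixed 1:1 with antibiotic agar at 40 °C and plated. 6.0 mm paper disks loaded with dilutions from a DMSO stock (1 mg per 100 of DMSO). Incubated 18 h at 36 °C. Inhibition zone (mm) measured at the MIC. Amoxicillin and DMSO disks as controls.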

[2] = test system: Escherichia coli; experiment: Antibacterial activity against Escherichia coli measured at MIC after 18 hrs by halo zone test; type: functional; outline: as §1
[3] = test system: Streptococcus pyogenes; experiment: Antibacterial activity against Streptococcus pyogenes measured at MIC after 18 hrs by halo zone test; type: functional; outline: as §1
[4] = test system: Salmonella typhimurium; experiment: Antibacterial activity against Salmonella Typhimurium measured at MIC after 18 hrs by halo zone test; type: functional, Salmonella enterica subsp. enterica serovar Typhimurium; outline: as §1
[5] = test system: Staphylococcus aureus; experiment: Antibacterial activity against Staphylococcus aureus after 18 hrs by macro-dilution test; type: functional
Outline: (§2)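 Tube macro-dilution. Compounds in DMSO serially diluted to final […]. 24 h old inoculum added to each tube. Standard inoculum […]. Incubated 18 h at 37 °C. MIC is the lowest concentration with no visible growth, read visually. DMSO negative and amoxicillin positive controls.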

[6] = test system: Streptococcus pyogenes; experiment: Antibacterial activity against Streptococcus pyogenes after 18 hrs by macro-dilution test; type: functional; outline: as §2
[7] = test system: Salmonella typhimurium; experiment: Antibacterial activity against Salmonella Typhimurium after 18 hrs by macro-dilution test; type: functional, Salmonella enterica subsp. enterica serovar Typhimurium; details: Salmonella enterica; outline: as §2
[8] = test system: Escherichia coli; experiment: Antibacterial activity against Escherichia coli after 18 hrs by macro-dilution test; type: functional; outline: as §2
[9] = Cytotoxicity against rat H9c2 cells assessed as cell viability at 1.57 to 200 mg/mL after 48 hrs by MTT assay; type: cell-based; details: read-out: Activity
Outline: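 Subconfluent H9c2 cardiac myoblasts treated with increasing concentrations for 48 h at 37 °C in 5% CO₂, alongside untreated cells. Then washed in PBS and given MTT (5 mg/mL) for 45 min at 37 °C. Crystals dissolved in acid isopropanol, absorbance read at 570 nm. Viability is absorbance of treated relative to untreated cells. Triplicate. DMSO and amoxicillin controls.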

Q: For `CC(=O)NC1=NN(C(C)=O)C(c2cc3cccc(C)c3nc2Cl)S1` (centres undefined), which “inhibition zone (IZ)” value [1] is on record?
A: 13.66 mm

Q: What about the “inhibition zone (IZ)” value [2] of the same molecule?
A: 18.34 mm

Q: And the “inhibition zone (IZ)” value [3]?
A: 16.77 mm

Q: What about the “inhibition zone (IZ)” value [4] of the same molecule?
A: 18.08 mm

Q: And the MIC [5]?
A: 64 µg/mL (≈ 176 µM)

Q: And the MIC [6]?
A: 64 µg/mL (≈ 176 µM)

Q: What about the MIC [7] of the same molecule?
A: 256 µg/mL (≈ 706 µM)

Q: What about the MIC [8] of the same molecule?
A: 256 µg/mL (≈ 706 µM)

Q: Which results are given for `CC(=O)N1N=C(N(C(C)=O)C2CCCC2)SC1c1cc2cccc(C)c2nc1Cl` (centres undefined)?
A: inhibition zone (IZ) [1]: 19 mm; inhibition zone (IZ) [2]: 16.08 mm; inhibition zone (IZ) [3]: 17.71 mm; inhibition zone (IZ) [4]: 15.13 mm; MIC [5]: 128 µg/mL (≈ 297 µM); MIC [6]: 64 µg/mL (≈ 149 µM); MIC [7]: 128 µg/mL (≈ 297 µM); MIC [8]: 128 µg/mL (≈ 297 µM)

Q: Which “inhibition zone (IZ)” value [1] does the source give for `CC(=O)N1N=C(N(C(C)=O)C2CCCCC2)SC1c1cc2cccc(C)c2nc1Cl` (centres undefined) here?
A: 15.42 mm

Q: What about the “inhibition zone (IZ)” value [2] of the same molecule?
A: 16.75 mm

Q: And the “inhibition zone (IZ)” value [3]?
A: 13.09 mm

Q: What about the “inhibition zone (IZ)” value [4] of the same molecule?
A: 12.01 mm

Q: And the MIC [5]?
A: 128 µg/mL (≈ 288 µM)

Q: What about the MIC [6] of the same molecule?
A: 128 µg/mL (≈ 288 µM)

Q: And the MIC [7]?
A: 256 µg/mL (≈ 575 µM)

Q: What about the MIC [8] of the same molecule?
A: 256 µg/mL (≈ 575 µM)

Q: What does the source list for `CC(=O)N1N=C(N(C(C)=O)C2CCCCCCC2)SC1c1cc2cccc(C)c2nc1Cl` (centres undefined)?
A: inhibition zone (IZ) [1]: 18.77 mm; inhibition zone (IZ) [2]: 19 mm; inhibition zone (IZ) [3]: 15.45 mm; inhibition zone (IZ) [4]: 17.84 mm; MIC [5]: 256 µg/mL (≈ 541 µM); MIC [6]: 256 µg/mL (≈ 541 µM); MIC [7]: 128 µg/mL (≈ 271 µM); MIC [8]: 256 µg/mL (≈ 541 µM)

Q: With `CC(=O)N(C1=NN(C(C)=O)C(c2cc3cccc(C)c3nc2Cl)S1)c1ccccc1C` (centres undefined) as the molecule, how does the “inhibition zone (IZ)” value [1] read?
A: 15.8 mm

Q: What about the viability at 48 h ([9]; in the assay text read “1.57 to 200 ug/mL” for “1.57 to 200 mg/mL”) of the same molecule?
A: > 80%

Q: And the “inhibition zone (IZ)” value [2]?
A: 17.9 mm

Q: And the “inhibition zone (IZ)” value [3]?
A: 19.14 mm

Q: And the “inhibition zone (IZ)” value [4]?
A: 16.11 mm

Q: What about the MIC [5] of the same molecule?
A: 64 µg/mL (≈ 141 µM)

Q: What about the MIC [6] of the same molecule?
A: 32 µg/mL (≈ 70.6 µM)

Q: What about the MIC [7] of the same molecule?
A: 32 µg/mL (≈ 70.6 µM)

Q: What about the MIC [8] of the same molecule?
A: 64 µg/mL (≈ 141 µM)

Q: For `CC(=O)N(C1=NN(C(C)=O)C(c2cc3cccc(C)c3nc2Cl)S1)c1cc(F)ccc1F` (centres undefined), which “inhibition zone (IZ)” value [1] is on record?
A: 21.99 mm

Q: What about the viability at 48 h [9] of the same molecule?
A: > 80%

Q: And the “inhibition zone (IZ)” value [2]?
A: 15.36 mm

Q: And the “inhibition zone (IZ)” value [3]?
A: 16.13 mm

Q: And the “inhibition zone (IZ)” value [4]?
A: 16.6 mm

Q: And the MIC [5]?
A: 64 µg/mL (≈ 135 µM)

Q: What about the MIC [6] of the same molecule?
A: 16 µg/mL (≈ 33.7 µM)

Q: What about the MIC [7] of the same molecule?
A: 32 µg/mL (≈ 67.4 µM)

Q: What about the MIC [8] of the same molecule?
A: 64 µg/mL (≈ 135 µM)

Q: For `CC(=O)N(C1=NN(C(C)=O)C(c2cc3cccc(C)c3nc2Cl)S1)c1ccc(C)cc1` (centres undefined), which “inhibition zone (IZ)” value [1] is on record?
A: 18.92 mm

Q: And the “inhibition zone (IZ)” value [2]?
A: 18.16 mm

Q: And the “inhibition zone (IZ)” value [3]?
A: 18.32 mm

Q: And the “inhibition zone (IZ)” value [4]?
A: 17.27 mm

Q: And the MIC [5]?
A: 64 µg/mL (≈ 141 µM)

Q: What about the MIC [6] of the same molecule?
A: 64 µg/mL (≈ 141 µM)

Q: And the MIC [7]?
A: 64 µg/mL (≈ 141 µM)

Q: What about the MIC [8] of the same molecule?
A: 64 µg/mL (≈ 141 µM)

Q: With `CC(=O)N(C1=NN(C(C)=O)C(c2cc3cccc(C)c3nc2Cl)S1)c1ccc([N+](=O)[O-])cc1` (centres undefined) as the molecule, how does the “inhibition zone (IZ)” value [1] read?
A: 16.54 mm

Q: What about the “inhibition zone (IZ)” value [2] of the same molecule?
A: 13.03 mm

Q: And the “inhibition zone (IZ)” value [3]?
A: 15.27 mm

Q: And the “inhibition zone (IZ)” value [4]?
A: 19.16 mm

Q: And the MIC [5]?
A: 64 µg/mL (≈ 132 µM)

Q: What about the MIC [6] of the same molecule?
A: 64 µg/mL (≈ 132 µM)

Q: And the MIC [7]?
A: 64 µg/mL (≈ 132 µM)

Q: What about the MIC [8] of the same molecule?
A: 64 µg/mL (≈ 132 µM)

Q: Which “inhibition zone (IZ)” value [1] does the source give for `CC1(C)S[C@@H]2[C@H](NC(=O)[C@H](N)c3ccc(O)cc3)C(=O)N2[C@H]1C(=O)O` [AMOXICILLIN] here?
A: 20.85 mm

Q: And the “inhibition zone (IZ)” value [2]?
A: 22.05 mm

Q: What about the “inhibition zone (IZ)” value [3] of the same molecule?
A: 19.57 mm

Q: What about the “inhibition zone (IZ)” value [4] of the same molecule?
A: 21.82 mm

Q: What about the MIC [5] of the same molecule?
A: 32 µg/mL (≈ 87.6 µM)

Q: And the MIC [6]?
A: 32 µg/mL (≈ 87.6 µM)

Q: What about the MIC [7] of the same molecule?
A: 32 µg/mL (≈ 87.6 µM)

Q: And the MIC [8]?
A: 32 µg/mL (≈ 87.6 µM)
